Screens deposited in PubChem by Sanford-Burnham Center for Chemical Genomics.
An excerpt weighted towards active compounds, which were near 2% of everything screened.
DNMT1 block: DNMT1 (human) enzyme inhibition | P26358 | DNMT1 molecular beacon, Hinp1I cleavage, fluorescence | inhibition (reported as % activation of signal), % at 10 µM | 360,000 tested, 0.83% active; in the data active means inhibition above about 50%
SUMO1-SIM PPI: modulators of human SUMO1-mediated protein-protein interactions. AID 602429. inhibition, % at 20 µM. P63165. SUMO1 binding to a labelled peptide, TR-FRET, 1 h. 360,000 tested, 0.33% active; in the data active means inhibition above about 37%
Scp-1 inhibitor: inhibitors of human Scp-1 phosphatase; Q9GZU7; Recombinant Scp1, phosphopeptide, malachite green phosphate absorbance; inhibition, % at 20 µM; 340,000 tested, 0.88% active; AID 493091;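 active means inhibition above about 50% at 20 µM, limit read from the data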;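 further: plate controls were DMSO wells with enzyme for no effect and wells lacking enzyme for full effect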
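Incubation: 45 min enzyme reaction at room temperature / System: truncated SCP-1 phosphatase (76-261aa) / Reagent: Phospho 17-mer peptide substrate / Buffer or medium: Acidic Tris acetate buffer with magnesium and detergent / Signal: absorbance at 630 nm / Doses: one concentration, 20 µM, with 1.0% DMSO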
STEP block: STEP (human) phosphatase inhibition. recombinant STEP, OMFP fluorogenic substrate, fluorescence. inhibition, % at 20 µM. 360,000 tested, 0.25% active. AID 588621;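 active means inhibition at 20 µM, scaled per plate between control wells, above about 37%, limit read from the data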;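 further: 0% = DMSO with enzyme and substrate and 100% = substrate only without enzyme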
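Assay system: isolated STEP enzyme. Buffer or medium: pH 6.0 Bis-Tris with DTT and Tween 20. Also added: fluorogenic phosphatase substrate OMFP at 25 µM final. Dosing: 20 µM, 1% DMSO. Timing: 20 min reaction, room temperature, in the dark. Measured by: fluorescence intensity, excitation 480 nm, emission 540 nm. Evaluation: normalized % inhibition.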
CSN deneddyl inh: blocks human CSN-mediated cullin deneddylation; Q92905; Purified CSN, SCF-Nedd8-OG deneddylation, fluorescence polarization; inhibition, % at 12.5 µM; 360,000 tested, 0.38% active; AID 651999;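 active means pattern-corrected inhibition above about 35%, with an unprinted fluorescence ratio check between 0.5 and 1.5, limit read from the data, passing the limit was not always enough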;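 further: 0% = enzyme with substrate and 100% = substrate without enzyme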
Target sequence (Q92905 whole entry, looked up, one chain of several): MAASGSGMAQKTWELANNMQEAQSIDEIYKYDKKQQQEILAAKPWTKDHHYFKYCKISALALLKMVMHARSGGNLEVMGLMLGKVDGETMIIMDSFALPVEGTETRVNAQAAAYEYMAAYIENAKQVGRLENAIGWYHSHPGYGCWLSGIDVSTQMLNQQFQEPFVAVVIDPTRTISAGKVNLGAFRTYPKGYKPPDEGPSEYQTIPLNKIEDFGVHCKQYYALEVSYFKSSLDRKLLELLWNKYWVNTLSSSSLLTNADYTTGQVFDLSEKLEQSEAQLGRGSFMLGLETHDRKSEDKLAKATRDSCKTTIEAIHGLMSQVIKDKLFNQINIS
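Schedule: reaction 90 min, room temperature / Assay system: HEK293T-derived human Csn5 enzyme / Input: Csn5 at 0.24 nM final / Measure: inhibition of Csn5 cleavage, % / Control set: substrate-only high control, full reaction low control / Technique: fluorescence polarization of the substrate / Buffer or medium: Tris/NaCl/DTT buffer, pH 7.5 / Reagent: SCFSkp2-Nedd8OG substrate at 10 nM final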
LMPTP inh: LMPTP (human) inhibition. recombinant LMPTP-A, OMFP fluorogenic substrate, fluorescence intensity. 360,000 tested, 0.22% active. P24666. inhibition, % at 20 µM;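 active means compounds that cut the enzyme signal by at least half of the control window in the single-dose screen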;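 further: plate controls were DMSO wells with enzyme plus substrate for no effect and substrate without enzyme for full effect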
Target sequence (P24666 whole entry, looked up): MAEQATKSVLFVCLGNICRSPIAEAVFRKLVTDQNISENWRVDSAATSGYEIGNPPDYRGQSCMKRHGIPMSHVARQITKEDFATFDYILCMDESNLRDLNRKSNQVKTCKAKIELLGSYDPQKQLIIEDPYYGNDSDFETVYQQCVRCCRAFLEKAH
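Test system: LMPTP-A, protein tyrosine phosphatase of low molecular weight; Input: 0.625 nM enzyme; Incubation: 50 min dark incubation at room temperature; Signal: endpoint fluorescence intensity from OMFP dephosphorylation; Read-out basis: % inhibition versus control wells.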
Scp-1 conf: Scp-1 (human) inhibition, single-dose confirmed; shares compounds with Scp-1 inhibitor; recombinant SCP-1 catalytic domain, phosphate release, malachite green absorbance; inhibition, % at 20 µM; 2,500 tested, 61% active; AID 540281;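 further: plate controls were DMSO with enzyme for no effect and buffer wells lacking enzyme for full effect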
MG interference: counter-screen for Scp-1 inhibitors: colorimetric interference | shares compounds with Scp-1 inhibitor | Colorimetric interference counterscreen, malachite green absorbance 630 nm | apparent inhibition (interference), % at 20 µM | 2,500 tested, under 10 active;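 further: compounds added after enzyme reaction finished so only phosphate colour detection is probed; plate controls were DMSO wells with completed Scp-1 reaction for no effect and substrate wells lacking enzyme for full effect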
Scp-1 Tm shift: validation of human Scp-1 inhibitors by thermal shift binding | shares compounds with Scp-1 inhibitor | Recombinant SCP1, Sypro Orange thermal shift Tm | thermal shift relative to vanadate control, % at 40 µM | 1,500 tested, 25% active;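 active means substances whose mean melting-temperature shift, as a percentage of the reference inhibitor's shift, reaches about 5.3%, limit read from the data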;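 further: 0% = Tm of DMSO wells and 100% = Tm with sodium orthovanadate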
DNMT1 inh conf: DNMT1 inhibition confirmation, single concentration; shares compounds with DNMT1 block; DNMT1 molecular beacon HinP1I cleavage, fluorescence; inhibition, % at 10 µM; 2,300 tested, 8% active;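 active means average inhibition of at least 30% in the single-concentration confirmation test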
DNMT1 interf: beacon fluorescence artifact counter-screen; shares compounds with DNMT1 block; activation (fluorescence interference), % at 10 µM; 2,300 tested, 1% active; DNMT1 molecular beacon spectral interference counterscreen, fluorescence 485/520;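 active means activation of at least 30% at 10 µM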;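 further: DNMT1 catalytic domain with a HinP1I cleavage step and a FAM/dabcyl DNA beacon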
Active calls of the source: *; / = not tested or not shown.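 How the source made its calls, unless noted: active means inhibition of at least 30% at 20 µM; inactive means the rest.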

SMILES	DNMT1 block	SUMO1-SIM PPI	Scp-1 inhibitor	STEP block	CSN deneddyl inh	LMPTP inh	Scp-1 conf	MG interference	Scp-1 Tm shift	DNMT1 inh conf	DNMT1 interf
CC[n+]1c(/C=C/c2ccc(N(C)C)cc2)ccc2ccccc21	-1	-30	13	24	2	36	/	/	/	/	/
CCCc1nc(-c2cc3ccc(C)cc3[nH]c2=O)no1	4	-9	-5	-2	-2	-1	/	/	/	/	/
O=C(Nc1ccc(Br)cc1)c1cc(-c2cccs2)on1	14	2	4	2	-3	6	/	/	/	/	/
Cc1ccc(NC(=O)CSc2ncc(-c3ccccc3)n2C(=O)c2ccccc2)cc1	5	-3	-2	2	16	3	/	/	/	/	/
O=C(Nc1cccc(S(=O)(=O)NC2=NCCCCC2)c1)c1cc(-c2ccncc2)nc2ccccc12	-17	-16	-6	2	9	2	/	/	/	/	/
Cc1ccccc1C(=O)Nc1ccccc1C(=O)N1CCC(C)CC1	1	3	-1	0	-7	-1	/	/	/	/	/
O=C1C=C(c2ccc3c(c2)OCCO3)C[C@@H](c2ccc(F)cc2)C1	-8	-30	-11	2	4	1	/	/	/	/	/
NS(=O)(=O)c1ccc(CNC(=O)Cc2cccs2)cc1	52*	2	83*	3	12	50*	48*	-19	6.9*	5	1
Cc1cccc(N2CCN(C(=O)CCS(=O)(=O)c3ccc(Br)cc3)CC2C)c1 (stereo not drawn)	70*	0	84*	3	7	0	74*	-6	-1	1	-1
CN(CCOC(=O)/C=C/c1ccco1)Cc1ccccc1	78*	1	66*	3	20	0	53*	-8	1	9	-3
COc1ccc(/C(C)=N/NC(=O)c2cc(C)[nH]n2)c(OC)c1	0	3	4	0	-3	-1	/	/	/	/	/
COc1ccc(/C=C2\CCn3c2nc2ccccc2c3=O)cc1OC	-5	-17	-4	0	1	0	/	/	/	/	/
COc1ccc(Cn2c(=O)[nH]c3cc(C(=O)N4CCN(c5ccc(OC)cc5)CC4)ccc3c2=O)cc1	4	6	-5	-2	1	-1	/	/	/	/	/
N=C1S/C(=C\c2ccccc2F)C(=O)N1c1ccc(F)cc1	60*	-3	87*	18	-1	38	-6	-9	/	3	-1
Cc1ccsc1/C=C/C1=Cc2c(sc(NC(=O)CSc3n[nH]c(N)n3)c2C#N)C(C)(C)C1	90*	32	58*	12	32	10	25	-14	/	4	1
CC1=CCC(C(=O)O)C(C(=O)NC2CCCCC2)C1 (stereo not drawn)	79*	51*	100*	22	-2	1	75*	-7	-23	0	2
N#Cc1c(/N=C/c2ccc(-c3ccccc3C(=O)O)o2)sc2c1CCCC2	52*	-8	57*	17	12	3	43*	-21	8.0*	3	5
Cc1ccc(CNC(=O)CCS(=O)(=O)c2ccc(Br)cc2)cc1	89*	7	84*	8	25	1	76*	-5	-1	24	7
C=CCN(CC=C)S(=O)(=O)c1ccc2nc(NC(=O)C3CCCO3)sc2c1 (stereo not drawn)	7	0	3	-4	-17	1	/	/	/	/	/
CC(C)(C)c1ccc(CC(=O)N2CCC2(C)C(=O)Nc2cccc3c2CCCC3)cc1 (stereo not drawn)	-9	7	/	1	4	8	/	/	/	/	/
Cc1ccccc1NC(=O)Cc1c[nH]c2ccccc12	-3	2	-8	2	0	-1	/	/	/	/	/
